Measurements as given in ChEMBL document CHEMBL1122233, “Antihypertensive 9-substituted 1-oxa-4,9-diazaspiro[5.5]undecan-3-ones” (J Med Chem, 1983).
Active and inactive are the calls of the source. The rule behind the calls is not given here.

Key:
[1] = test system: Rattus norvegicus; assay: Percentage fall in systolic blood pressure after 4 hr at 25 mg/kg given perorally; assay type: functional, Artery; settings: route oral
In short: (§1)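 Male Okamoto-Aoki spontaneously hypertensive rats, trained, in groups of four matched for mean systolic pressure; five treated groups and one vehicle control run concurrently. Oral dosing in water (solution or suspension, 0.1 mL/10 g) on two consecutive mornings. On day 2, rats were restrained at 30.0 ± 1.0 °C and tail-cuff systolic pressure recorded at 1–4 h; percent fall versus control, 1-tail t test, p ≤ 0.05.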

[2] = test system: Rattus norvegicus; assay: (§2) Percentage fall in systolic blood pressure after 4 hr at 12.5 mg/kg given perorally; assay type: functional, organism-based; parameters: dose 12.5 mg/kg; settings: Artery; in short: as §1
[3] = test system: Rattus norvegicus; assay: (§3) Percentage fall in systolic blood pressure after 1 hr at 12.5 mg/kg given perorally; assay type: functional, organism-based; parameters: dose 12.5 mg/kg; settings: Artery; in short: as §1
[4] = test system: Rattus norvegicus; assay: Percentage fall in systolic blood pressure after 3 hr at 12.5 mg/kg given perorally; assay type: functional, organism-based; parameters: dose 12.5 mg/kg; settings: Artery; in short: as §1
[5] = biological target: T1, Adrenergic receptor alpha-2 (Rattus norvegicus, UniProt P22086+P19328+P22909); assay: Affinity for alpha-2 adrenergic receptor of rat cerebral cortex was determined by ligand binding using [3H]yohimbine.; assay type: tissue-based
T1 sequence (P22086 whole entry): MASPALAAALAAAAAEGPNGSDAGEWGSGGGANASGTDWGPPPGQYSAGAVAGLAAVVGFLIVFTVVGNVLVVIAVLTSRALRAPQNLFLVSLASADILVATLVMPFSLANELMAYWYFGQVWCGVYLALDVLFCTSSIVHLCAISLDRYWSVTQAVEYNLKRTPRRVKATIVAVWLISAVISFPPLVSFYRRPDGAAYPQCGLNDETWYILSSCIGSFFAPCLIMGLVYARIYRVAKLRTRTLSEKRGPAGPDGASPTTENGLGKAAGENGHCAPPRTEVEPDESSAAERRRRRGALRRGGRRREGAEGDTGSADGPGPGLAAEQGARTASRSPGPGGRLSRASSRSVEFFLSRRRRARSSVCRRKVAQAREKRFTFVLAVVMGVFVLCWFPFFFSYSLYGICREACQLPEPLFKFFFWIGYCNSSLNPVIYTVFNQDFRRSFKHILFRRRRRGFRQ
T1 sequence (P19328 whole entry): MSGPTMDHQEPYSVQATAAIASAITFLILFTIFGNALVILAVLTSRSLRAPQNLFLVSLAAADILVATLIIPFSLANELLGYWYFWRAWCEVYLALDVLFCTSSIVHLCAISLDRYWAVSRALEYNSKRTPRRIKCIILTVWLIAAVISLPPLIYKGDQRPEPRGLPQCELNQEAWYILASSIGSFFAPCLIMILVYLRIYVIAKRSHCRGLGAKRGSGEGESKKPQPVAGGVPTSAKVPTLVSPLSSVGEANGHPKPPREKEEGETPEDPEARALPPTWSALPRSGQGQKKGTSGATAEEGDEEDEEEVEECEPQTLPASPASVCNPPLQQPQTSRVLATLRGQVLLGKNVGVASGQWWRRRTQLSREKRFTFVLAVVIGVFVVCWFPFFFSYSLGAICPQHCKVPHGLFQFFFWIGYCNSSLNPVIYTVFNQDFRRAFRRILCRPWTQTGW
T1 sequence (P22909 whole entry): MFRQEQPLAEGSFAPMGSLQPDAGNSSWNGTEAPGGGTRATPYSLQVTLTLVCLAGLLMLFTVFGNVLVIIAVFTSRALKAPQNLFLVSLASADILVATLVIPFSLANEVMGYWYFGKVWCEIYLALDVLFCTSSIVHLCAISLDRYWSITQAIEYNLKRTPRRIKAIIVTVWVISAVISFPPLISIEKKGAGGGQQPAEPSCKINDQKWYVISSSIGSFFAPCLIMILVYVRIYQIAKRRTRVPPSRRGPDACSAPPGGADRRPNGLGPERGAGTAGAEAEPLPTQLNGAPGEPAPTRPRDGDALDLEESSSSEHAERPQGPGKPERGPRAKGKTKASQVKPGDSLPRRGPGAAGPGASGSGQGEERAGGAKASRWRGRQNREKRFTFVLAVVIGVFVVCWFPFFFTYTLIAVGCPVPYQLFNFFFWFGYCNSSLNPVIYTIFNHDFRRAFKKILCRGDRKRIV
In short: (§4)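 Washed rat cerebral cortex membranes (homogenised in 50 mM Tris-HCl pH 7.8, pelleted at 48000g, washed 3 times) at 2.5 mg/mL protein. […] Ice-cold buffer stop, then filtration. Nonspecific binding defined with 200 μmol norepinephrine. KI from IC50 by Cheng-Prusoff, given as negative log.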

[6] = test system: Rattus norvegicus; assay: (§5) Percentage fall in systolic blood pressure after 2 hr at 12.5 mg/kg given perorally; assay type: functional, organism-based; parameters: dose 12.5 mg/kg; settings: Artery; in short: as §1
[7] = test system: Rattus norvegicus; assay: (§6) Percentage fall in systolic blood pressure after 1 hr at 25 mg/kg given perorally; assay type: functional, Artery; settings: route oral; in short: as §1
[8] = test system: Rattus norvegicus; assay: (§7) Percentage fall in systolic blood pressure after 3 hr at 25 mg/kg given perorally; assay type: functional, Artery; settings: route oral; in short: as §1
[9] = test system: Rattus norvegicus; assay: Percentage fall in systolic blood pressure after 2 hr at 25 mg/kg given perorally; assay type: functional, Artery; settings: route oral; in short: as §1
[10] = biological target: T2, Adrenergic receptor alpha-1 (Rattus norvegicus, UniProt P15823+P23944+P43140); assay: Affinity for alpha-1 adrenoceptor of rat cerebral cortex was determined by ligand binding using [3H]prazosin.; assay type: tissue-based; in short: as §4
T2 sequence (P15823 whole entry): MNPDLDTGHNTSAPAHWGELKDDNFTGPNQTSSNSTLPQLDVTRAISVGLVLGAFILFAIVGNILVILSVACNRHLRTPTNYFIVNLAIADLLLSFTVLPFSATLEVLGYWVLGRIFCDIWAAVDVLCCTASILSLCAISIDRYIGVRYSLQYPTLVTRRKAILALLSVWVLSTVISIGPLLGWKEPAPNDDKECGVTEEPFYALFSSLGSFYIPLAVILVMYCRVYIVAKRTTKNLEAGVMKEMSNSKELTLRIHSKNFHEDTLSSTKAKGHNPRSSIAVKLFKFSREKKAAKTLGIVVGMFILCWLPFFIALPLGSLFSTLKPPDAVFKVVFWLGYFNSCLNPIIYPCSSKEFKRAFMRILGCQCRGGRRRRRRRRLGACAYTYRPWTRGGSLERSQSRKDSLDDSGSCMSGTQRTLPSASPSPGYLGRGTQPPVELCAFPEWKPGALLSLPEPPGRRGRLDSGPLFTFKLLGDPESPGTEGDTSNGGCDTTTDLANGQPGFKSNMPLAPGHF
T2 sequence (P23944 whole entry): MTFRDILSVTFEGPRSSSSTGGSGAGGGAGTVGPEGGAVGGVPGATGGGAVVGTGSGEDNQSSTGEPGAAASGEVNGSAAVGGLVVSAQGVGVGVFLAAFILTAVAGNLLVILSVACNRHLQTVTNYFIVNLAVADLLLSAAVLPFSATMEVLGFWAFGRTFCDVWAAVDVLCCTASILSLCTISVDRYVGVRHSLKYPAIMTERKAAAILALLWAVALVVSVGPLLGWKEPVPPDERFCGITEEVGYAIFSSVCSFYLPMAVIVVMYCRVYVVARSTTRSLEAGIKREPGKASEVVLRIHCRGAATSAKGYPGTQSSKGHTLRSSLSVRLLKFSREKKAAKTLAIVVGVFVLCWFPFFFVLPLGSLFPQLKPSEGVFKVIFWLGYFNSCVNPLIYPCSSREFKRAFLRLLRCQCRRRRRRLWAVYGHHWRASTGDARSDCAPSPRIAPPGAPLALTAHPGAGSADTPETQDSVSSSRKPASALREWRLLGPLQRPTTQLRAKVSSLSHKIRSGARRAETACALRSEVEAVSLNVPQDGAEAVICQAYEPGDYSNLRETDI
T2 sequence (P43140 whole entry): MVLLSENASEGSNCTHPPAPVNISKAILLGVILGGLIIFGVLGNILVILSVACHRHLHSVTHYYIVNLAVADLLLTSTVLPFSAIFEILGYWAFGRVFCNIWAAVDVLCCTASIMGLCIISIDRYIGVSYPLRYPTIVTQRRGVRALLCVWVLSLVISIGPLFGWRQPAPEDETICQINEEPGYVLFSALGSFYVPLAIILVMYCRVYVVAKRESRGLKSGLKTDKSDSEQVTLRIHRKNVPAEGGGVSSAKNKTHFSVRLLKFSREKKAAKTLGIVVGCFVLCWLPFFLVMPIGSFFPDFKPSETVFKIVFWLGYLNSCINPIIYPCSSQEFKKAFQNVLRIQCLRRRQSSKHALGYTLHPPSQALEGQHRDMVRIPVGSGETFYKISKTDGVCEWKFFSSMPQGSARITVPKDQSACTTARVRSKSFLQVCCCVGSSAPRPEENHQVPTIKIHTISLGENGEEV

[11] = test system: Rattus norvegicus; assay: as §6; assay type: functional, organism-based; parameters: dose 25 mg/kg; settings: Artery; in short: as §1
[12] = test system: Rattus norvegicus; assay: as §7; assay type: functional, organism-based; parameters: dose 25 mg/kg; settings: Artery; in short: as §1
[13] = test system: Rattus norvegicus; assay: (§8) Percentage fall in systolic blood pressure after 1 hr at 50 mg/kg given perorally; assay type: functional, organism-based; parameters: dose 50 mg/kg; settings: Artery; in short: as §1
[14] = test system: Rattus norvegicus; assay: (§9) Percentage fall in systolic blood pressure after 4 hours at 50 mg/kg given perorally; assay type: functional, organism-based; parameters: dose 50 mg/kg; settings: Artery
In short: (§10)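 Male Okamoto-Aoki SHR, four per group, with a concurrent vehicle control group. Oral dosing in water (0.1 mL/10 g) on two consecutive mornings. After the day-2 dose, rats were restrained in a 30 °C chamber. Tail-cuff systolic pressure was taken at 1-4 h from four traces per rat. Result is % decrease versus control mean, by 1-tailed t test, p ≤ 0.05.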

[15] = test system: Rattus norvegicus; assay: Percentage fall in systolic blood pressure after 2 hours at 50 mg/kg given perorally.; assay type: functional, Artery; settings: route oral; in short: as §1
[16] = test system: Rattus norvegicus; assay: (§11) Percentage fall in systolic blood pressure after 3 hours at 50 mg/kg given perorally; assay type: functional, organism-based; parameters: dose 50 mg/kg; settings: Artery; in short: as §10
[17] = test system: Rattus norvegicus; assay: as §2; assay type: functional, Artery; settings: route oral; in short: as §1
[18] = test system: Rattus norvegicus; assay: as §5; assay type: functional, Artery; settings: route oral; in short: as §1
[19] = test system: Rattus norvegicus; assay: as §3; assay type: functional, Artery; settings: route oral; in short: as §10
[20] = test system: Rattus norvegicus; assay: Percentage fall in systolic blood pressure after 2 hours at 25 mg/kg given perorally; assay type: functional, organism-based; parameters: dose 25 mg/kg; settings: Artery; in short: as §1
[21] = test system: Rattus norvegicus; assay: Percentage fall in systolic blood pressure after 4 hours at 25 mg/kg given perorally; assay type: functional, Artery; settings: route oral; in short: as §1
[22] = test system: Rattus norvegicus; assay: Percentage fall in systolic blood pressure after 3 hours at 25 mg/kg given perorally; assay type: functional, Artery; settings: route oral; in short: as §1
[23] = test system: Rattus norvegicus; assay: Percentage fall in systolic blood pressure after 2 hours at 50 mg/kg given perorally; assay type: functional, Artery; settings: route oral; in short: as §10
[24] = test system: Rattus norvegicus; assay: Percentage fall in systolic blood pressure after 2 hours at 12.5 mg/kg given perorally; assay type: functional, organism-based; parameters: dose 12.5 mg/kg; settings: Artery; in short: as §10
[25] = test system: Rattus norvegicus; assay: as §9; assay type: functional, Artery; settings: route oral; in short: as §10
[26] = test system: Rattus norvegicus; assay: as §11; assay type: functional, Artery; settings: route oral; in short: as §10
[27] = test system: Rattus norvegicus; assay: Percentage fall in systolic blood pressure after 4 hours at 12.5 mg/kg given perorally; assay type: functional, organism-based; parameters: dose 12.5 mg/kg; settings: Artery; in short: as §10
[28] = test system: Rattus norvegicus; assay: Percentage fall in systolic blood pressure after 3 hours at 12.5 mg/kg given perorally; assay type: functional, organism-based; parameters: dose 12.5 mg/kg; settings: Artery; in short: as §10
[29] = test system: Rattus norvegicus; assay: as §8; assay type: functional, Artery; settings: route oral; in short: as §10

## O=C(NC1CCN(CCc2c[nH]c3ccccc23)CC1)c1ccccc1 [INDORAMIN]
[1]
  Decrease in SBP: 30%
[2]
  Decrease in SBP: inactive
[3]
  Decrease in SBP: inactive
[4]
  Decrease in SBP: inactive
[5]
  -Log Ki: 4.92
[6]
  Decrease in SBP: inactive
[7]
  Decrease in SBP: 27%
[8]
  Decrease in SBP: 34%
[9]
  Decrease in SBP: 28%
[10]
  -Log Ki: 7.61

## O=C1COC2(CCN(CC(O)C3COc4ccccc4O3)CC2)CN1c1ccccc1 (stereo unspecified)
[1]
  Decrease in SBP: 16%
[11]
  Decrease in SBP: Not significant
[9]
  Decrease in SBP: 25%
[12]
  Decrease in SBP: Not significant

## O=C1COC2(CCN(CC(O)COc3ccccc3)CC2)CN1 (stereo unspecified)
[13]
  Decrease in SBP: Not significant
[14]
  Decrease in SBP: Not significant
[15]
  Decrease in SBP: 18%
[16]
  Decrease in SBP: Not significant

## CN1CC2(CCN(CC(O)C3COc4ccccc4O3)CC2)OCC1=O (stereo in doubt; 61)
[1]
  Decrease in SBP: 40%
[17]
  Decrease in SBP: 19%
[18]
  Decrease in SBP: 22%
[8]; 25 mg/kg
  Decrease in SBP: 40%
[9]; 25 mg/kg
  Decrease in SBP: 36%
[19]
  Decrease in SBP: 25%

## O=C1COC2(CCN(CCc3ccc(O)cc3)CC2)CN1
[20]
  Decrease in SBP: Not significant
[21]
  Decrease in SBP: 21%
[7]
  Decrease in SBP: 13%
[22]
  Decrease in SBP: 11%

## O=C1COC2(CCN(CCc3c[nH]c4ccccc34)CC2)CN1c1ccccc1
[23]
  Decrease in SBP: 59%
[24]
  Decrease in SBP: Not significant
[25]
  Decrease in SBP: 40%
[26]
  Decrease in SBP: 45%
[27]
  Decrease in SBP: Not significant
[28]
  Decrease in SBP: Not significant
[19]
  Decrease in SBP: 19%
[29]
  Decrease in SBP: 45%
